Changes are numbered by the printed parent chain.
Legend:
[1] = target: T1, PBD2 (PPIP5K2) (Homo sapiens, UniProt O43314); test: SPR equilibrium binding to immobilized lipid vesicles, PBD2; details: SPR, in words
T1 sequence (O43314 371-901 isoform O43314-2): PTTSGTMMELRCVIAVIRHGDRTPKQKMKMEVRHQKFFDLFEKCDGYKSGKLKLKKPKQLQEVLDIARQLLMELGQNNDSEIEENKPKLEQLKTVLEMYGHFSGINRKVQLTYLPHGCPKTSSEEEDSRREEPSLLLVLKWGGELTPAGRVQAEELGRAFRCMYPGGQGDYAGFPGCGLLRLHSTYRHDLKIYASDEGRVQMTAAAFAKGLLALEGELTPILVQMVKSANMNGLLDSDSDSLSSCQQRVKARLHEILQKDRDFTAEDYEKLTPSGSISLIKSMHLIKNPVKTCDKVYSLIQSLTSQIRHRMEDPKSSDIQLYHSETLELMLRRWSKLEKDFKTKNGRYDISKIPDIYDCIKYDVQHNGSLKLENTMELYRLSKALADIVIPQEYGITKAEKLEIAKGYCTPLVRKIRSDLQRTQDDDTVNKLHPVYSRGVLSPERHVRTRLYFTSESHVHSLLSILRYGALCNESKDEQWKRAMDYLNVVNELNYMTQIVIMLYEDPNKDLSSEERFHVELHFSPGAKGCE
How it was run: (§1)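 Large unilamellar vesicles (PtdCho/PtdE/test phosphoinositide 77:20:3) were captured on an L1 chip to 5000 RU. Signals were corrected against phosphoinositide-free vesicles. Kd came from nonlinear fitting of Req = Rmax/(1+Kd/C). Concentrations were: GRP-1 PH domain 2.5–125 nM; PBD1 on PtdIns(3,4,5)P₃ 5–150 nM; bisphosphate vesicles 75–1900 nM.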

[2] = target: T2, PBD1 (PPIP5K1) (Homo sapiens, UniProt Q6PFW1); test: SPR equilibrium binding to immobilized lipid vesicles, PBD1; details: SPR, in words
T2 sequence (Q6PFW1 382-917): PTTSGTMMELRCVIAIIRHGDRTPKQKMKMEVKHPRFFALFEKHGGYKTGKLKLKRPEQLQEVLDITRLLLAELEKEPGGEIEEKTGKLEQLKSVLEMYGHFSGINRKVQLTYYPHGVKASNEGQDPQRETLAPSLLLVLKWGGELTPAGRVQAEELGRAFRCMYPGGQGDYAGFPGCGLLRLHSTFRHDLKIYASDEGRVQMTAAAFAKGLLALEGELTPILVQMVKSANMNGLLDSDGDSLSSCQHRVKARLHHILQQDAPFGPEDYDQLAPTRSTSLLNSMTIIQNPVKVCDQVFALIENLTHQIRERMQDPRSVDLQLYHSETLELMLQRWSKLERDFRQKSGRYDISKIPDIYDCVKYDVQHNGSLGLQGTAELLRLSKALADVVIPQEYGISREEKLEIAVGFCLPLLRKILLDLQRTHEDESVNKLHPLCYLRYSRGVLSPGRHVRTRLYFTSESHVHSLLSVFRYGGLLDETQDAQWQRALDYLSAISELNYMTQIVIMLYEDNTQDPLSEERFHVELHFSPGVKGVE
How it was run: as §1

[3] = target: T3, PBD1R417A (Homo sapiens, UniProt Q6PFW1, R417A); test: SPR equilibrium binding, PBD1 R417A mutant; details: results not shown
T3 sequence (Q6PFW1 382-917 R417A): T2 sequence (Q6PFW1 382-917) with R36A

binding to PBD2 [1]: relatively weakly
binding to PBD1 [2]: significantly weaker ligands
binding to PBD1 R417A [3]: eliminated all detectable binding
Substance: PtdIns(4,5)P2

Source: publication PMC3962999 (The Biochemical journal, 2011)
